The IC50 is the concentration at which inhibition is half-maximal. The term GI50 denotes the concentration giving 50% growth inhibition.

The source made the active and inactive calls. The rule behind the calls is not given here.

Here are results for four compounds from ChEMBL document CHEMBL4396931, “Fluorescent analogs of peptoid-based HDAC inhibitors: Synthesis, biological activity and cellular uptake kinetics” (Bioorg Med Chem, 2019).

The target in data set [1] is Histone deacetylase 3/Nuclear receptor corepressor 2 (HDAC3/NCoR2) (Homo sapiens, UniProt O15379). In words: Inhibition of recombinant human C-terminal GST/His-tagged HDAC3 (1 to 428 residues) co-expressed with human N-terminal GST-tagged NCOR2 (395 to 489 residues) in baculovirus infected Sf9 cells using ZMAL as substrate incubated for 90 mins by fluorometric method.
Histone deacetylase 3/Nuclear receptor corepressor 2 (HDAC3/NCoR2), sequence (O15379 whole entry, the tested form may be a part): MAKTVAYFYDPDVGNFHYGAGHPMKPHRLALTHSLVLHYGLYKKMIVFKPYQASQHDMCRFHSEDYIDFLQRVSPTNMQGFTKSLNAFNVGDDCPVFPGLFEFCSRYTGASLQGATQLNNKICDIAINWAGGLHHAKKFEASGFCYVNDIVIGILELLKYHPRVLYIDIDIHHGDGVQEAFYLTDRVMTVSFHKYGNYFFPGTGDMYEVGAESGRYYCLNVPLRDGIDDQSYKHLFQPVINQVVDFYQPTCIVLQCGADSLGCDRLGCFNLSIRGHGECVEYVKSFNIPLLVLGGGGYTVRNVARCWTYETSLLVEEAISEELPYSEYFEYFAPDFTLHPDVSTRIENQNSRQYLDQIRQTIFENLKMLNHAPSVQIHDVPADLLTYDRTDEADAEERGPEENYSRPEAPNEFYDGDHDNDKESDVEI
Histone deacetylase 3/Nuclear receptor corepressor 2 (HDAC3/NCoR2), sequence (Q9Y618 whole entry, further chain, the tested form may be a part): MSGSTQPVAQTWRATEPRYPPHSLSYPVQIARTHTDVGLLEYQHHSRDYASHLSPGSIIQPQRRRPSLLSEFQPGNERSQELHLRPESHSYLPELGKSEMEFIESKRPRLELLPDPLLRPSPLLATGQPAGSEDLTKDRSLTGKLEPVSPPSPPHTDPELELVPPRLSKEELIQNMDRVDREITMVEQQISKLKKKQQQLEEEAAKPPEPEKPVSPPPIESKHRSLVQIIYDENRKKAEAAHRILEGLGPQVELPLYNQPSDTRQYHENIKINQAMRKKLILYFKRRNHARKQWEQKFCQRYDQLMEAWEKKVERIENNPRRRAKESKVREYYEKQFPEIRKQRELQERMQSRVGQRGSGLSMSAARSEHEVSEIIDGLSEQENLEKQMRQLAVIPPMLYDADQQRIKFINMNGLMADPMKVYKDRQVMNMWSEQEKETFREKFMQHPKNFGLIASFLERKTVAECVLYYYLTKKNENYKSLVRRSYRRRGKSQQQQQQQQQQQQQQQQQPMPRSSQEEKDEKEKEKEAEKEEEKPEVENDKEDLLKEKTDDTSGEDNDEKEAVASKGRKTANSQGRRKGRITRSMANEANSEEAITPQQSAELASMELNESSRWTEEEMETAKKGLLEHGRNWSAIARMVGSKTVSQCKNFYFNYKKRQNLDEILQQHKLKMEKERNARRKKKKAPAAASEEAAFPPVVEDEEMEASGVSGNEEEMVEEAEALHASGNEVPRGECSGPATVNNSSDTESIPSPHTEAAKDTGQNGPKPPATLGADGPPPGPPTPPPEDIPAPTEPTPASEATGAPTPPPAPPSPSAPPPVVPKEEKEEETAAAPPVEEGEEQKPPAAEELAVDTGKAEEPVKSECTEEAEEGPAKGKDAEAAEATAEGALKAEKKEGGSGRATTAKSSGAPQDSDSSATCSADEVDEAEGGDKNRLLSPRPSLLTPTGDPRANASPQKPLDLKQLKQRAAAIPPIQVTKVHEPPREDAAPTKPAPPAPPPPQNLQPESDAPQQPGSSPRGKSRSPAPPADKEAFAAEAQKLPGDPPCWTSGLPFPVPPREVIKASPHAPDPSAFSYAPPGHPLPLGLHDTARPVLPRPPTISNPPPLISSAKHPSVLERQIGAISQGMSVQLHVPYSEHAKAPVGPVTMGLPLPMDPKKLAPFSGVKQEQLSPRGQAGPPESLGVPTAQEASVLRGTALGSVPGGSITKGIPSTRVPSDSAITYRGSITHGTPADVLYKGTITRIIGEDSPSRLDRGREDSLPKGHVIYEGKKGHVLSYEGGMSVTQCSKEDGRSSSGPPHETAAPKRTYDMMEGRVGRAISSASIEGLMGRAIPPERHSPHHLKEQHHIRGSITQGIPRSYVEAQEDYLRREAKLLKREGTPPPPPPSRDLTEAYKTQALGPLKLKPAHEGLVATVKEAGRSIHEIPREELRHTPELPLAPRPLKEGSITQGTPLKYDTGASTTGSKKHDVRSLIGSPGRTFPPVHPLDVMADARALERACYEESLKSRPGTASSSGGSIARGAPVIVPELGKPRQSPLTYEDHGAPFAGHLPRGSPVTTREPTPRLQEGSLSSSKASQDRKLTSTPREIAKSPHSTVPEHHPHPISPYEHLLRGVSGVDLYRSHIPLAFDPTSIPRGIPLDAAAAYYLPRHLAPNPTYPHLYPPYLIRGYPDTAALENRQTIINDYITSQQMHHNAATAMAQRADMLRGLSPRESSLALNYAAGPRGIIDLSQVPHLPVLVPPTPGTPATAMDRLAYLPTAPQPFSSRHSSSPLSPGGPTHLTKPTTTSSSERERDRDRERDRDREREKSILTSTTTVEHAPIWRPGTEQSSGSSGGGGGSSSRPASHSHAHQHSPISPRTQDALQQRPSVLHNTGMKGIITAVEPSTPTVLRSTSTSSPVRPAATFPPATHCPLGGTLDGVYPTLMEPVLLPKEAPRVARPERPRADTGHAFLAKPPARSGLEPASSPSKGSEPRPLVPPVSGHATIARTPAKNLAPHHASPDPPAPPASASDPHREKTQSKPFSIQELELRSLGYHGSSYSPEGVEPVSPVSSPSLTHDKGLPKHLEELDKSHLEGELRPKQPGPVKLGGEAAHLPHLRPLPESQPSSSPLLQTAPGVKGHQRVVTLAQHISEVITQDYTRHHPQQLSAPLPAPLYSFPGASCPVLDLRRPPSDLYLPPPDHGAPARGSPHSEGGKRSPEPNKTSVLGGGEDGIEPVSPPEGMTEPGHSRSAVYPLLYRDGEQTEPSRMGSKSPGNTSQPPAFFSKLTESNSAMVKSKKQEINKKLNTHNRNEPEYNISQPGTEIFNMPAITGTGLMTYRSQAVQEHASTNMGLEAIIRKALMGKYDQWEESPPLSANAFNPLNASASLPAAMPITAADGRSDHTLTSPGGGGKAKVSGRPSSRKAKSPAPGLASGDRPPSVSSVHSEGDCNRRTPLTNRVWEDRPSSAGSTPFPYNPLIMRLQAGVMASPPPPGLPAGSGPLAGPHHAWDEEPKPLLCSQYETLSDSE

The nature of data set [2]: Drug uptake in human OE33 cells assessed as increase in fluorescence intensity at 1.25 uM measured for every 10 sec for 30 mins by fluorescence based assay. In kind it is ADME, cell-based. Conditions: oe33, 0.5 h. The method in brief:
(§1)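 Cells exposed to 1.25 µM compound, fluorescence recorded at Ex 370 nm / Em 530 nm every 10 s for 30 min on an epifluorescence microscope (40× objective). Treatment started 1 min before recording. Representative images taken at 15 min.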

Data set [3] can be described thus: Drug uptake in human OE19 cells assessed as cytoplasmic retention at 1.25 uM measured after 30 mins by RFP-tagged histone H2B staining based confocal microscopy. It is filed as ADME, cell-based. The note with it: oe19, 0.5 h. An outline of the steps: (§2)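 Cells transfected with cDNA for histone H2B–RFP (DNA:reagent 1:1), then incubated 30 min with 1.25 µM compound. Imaged by confocal microscopy with 63× objective and 405 nm excitation.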

Data set [4] has as its target T1, Protein deacetylase HDAC6 (Homo sapiens, UniProt Q9UBN7).
T1 sequence (Q9UBN7 whole entry): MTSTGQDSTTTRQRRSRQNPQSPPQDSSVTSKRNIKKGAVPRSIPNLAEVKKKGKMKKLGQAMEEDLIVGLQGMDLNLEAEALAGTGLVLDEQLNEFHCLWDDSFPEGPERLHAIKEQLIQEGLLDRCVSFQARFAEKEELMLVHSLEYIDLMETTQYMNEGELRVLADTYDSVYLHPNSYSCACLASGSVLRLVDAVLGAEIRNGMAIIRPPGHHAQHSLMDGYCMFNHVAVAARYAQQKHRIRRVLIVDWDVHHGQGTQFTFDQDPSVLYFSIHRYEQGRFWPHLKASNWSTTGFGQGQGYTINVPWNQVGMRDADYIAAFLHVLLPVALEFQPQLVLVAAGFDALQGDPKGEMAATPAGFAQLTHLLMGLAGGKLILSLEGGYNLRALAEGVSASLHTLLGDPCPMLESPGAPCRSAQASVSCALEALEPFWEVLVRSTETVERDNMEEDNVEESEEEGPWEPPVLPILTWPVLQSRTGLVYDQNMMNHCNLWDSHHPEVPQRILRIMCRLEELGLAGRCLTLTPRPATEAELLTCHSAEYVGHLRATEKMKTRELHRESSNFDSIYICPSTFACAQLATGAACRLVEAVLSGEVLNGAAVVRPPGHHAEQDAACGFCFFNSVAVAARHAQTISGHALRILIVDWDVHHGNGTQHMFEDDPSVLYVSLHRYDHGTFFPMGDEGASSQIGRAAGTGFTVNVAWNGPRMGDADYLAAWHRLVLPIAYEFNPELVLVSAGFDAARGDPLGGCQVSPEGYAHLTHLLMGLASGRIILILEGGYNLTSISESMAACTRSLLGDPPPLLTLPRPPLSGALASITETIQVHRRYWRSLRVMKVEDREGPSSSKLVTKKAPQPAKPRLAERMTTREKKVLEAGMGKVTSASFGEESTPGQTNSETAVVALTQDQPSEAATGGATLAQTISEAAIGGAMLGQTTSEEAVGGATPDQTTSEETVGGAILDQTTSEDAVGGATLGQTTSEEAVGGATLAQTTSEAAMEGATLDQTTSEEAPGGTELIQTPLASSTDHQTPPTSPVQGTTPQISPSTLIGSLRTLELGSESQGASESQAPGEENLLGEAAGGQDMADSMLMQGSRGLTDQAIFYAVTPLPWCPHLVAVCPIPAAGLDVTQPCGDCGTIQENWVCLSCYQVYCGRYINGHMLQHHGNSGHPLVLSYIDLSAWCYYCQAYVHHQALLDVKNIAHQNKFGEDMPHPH
In words: Inhibition of recombinant human full length C-terminal GST-tagged HDAC6 expressed in baculovirus infected Sf9 cells using ZMAL as substrate incubated for 90 mins by fluorometric method.

Data set [5] in a line: Drug uptake in human OE19 cells assessed as cytoplasmic retention at 1.25 uM measured after 30 mins by RFP-tagged histone H2B staining based confocal microscopy. The note with it: oe19, 30 min.
Data set [6] can be described thus: Drug uptake in human OE19 cells assessed as increase in fluorescence intensity at 1.25 uM measured after 15 mins by microscopic method. Conditions: oe19, 0.25 h. In kind it is ADME, cell-based. The method in brief:
as §1

A short description of data set [7]: Drug uptake in human OE33 cells assessed as cytoplasmic retention at 1.25 uM measured after 30 mins by RFP-tagged histone H2B staining based confocal microscopy. Conditions: oe33, 30 min.
The test system of data set [8] is OE33. In words: Antiproliferative activity against human OE33 cells assessed as reduction in cell viability incubated for 72 hrs by presto blue assay. It is filed as functional. The method in brief:
(§3)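 3500 cells per well seeded and grown 24 h, then exposed to compound for 72 h. Viability read with PrestoBlue reagent per manufacturer's protocol, and GI50 taken from this.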

In data set [9] the target is T2, Histone deacetylase (Homo sapiens) (UniProt Q13547+O15379+Q9UBN7+Q92769+Q9UQL6+Q8WUI4+Q9BY41+Q96DB2+P56524+Q9UKV0+Q969S8). In words: Inhibition of HDAC in human OE33 cells assessed as increase in histone H3 acetylation at 6.5 uM incubated for 48 hrs by Western blot analysis. It is filed as cell-based. The method in brief:
(§4)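 500,000 OE33 or 750,000 OE19 cells treated 48 h. Histones isolated, 5 µg nuclear extract run on 15% SDS-PAGE and blotted. Probed overnight at 4 °C with anti-acetyl-histone H3 (Lys9) and anti-histone H3, compared with untreated controls.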

Data set [10] concerns the target Histone deacetylase 2 (Homo sapiens, UniProt Q92769). In words: Inhibition of recombinant human full length C-terminal Flag-tagged HDAC2 expressed in baculovirus infected Sf9 cells using ZMAL as substrate incubated for 90 mins by fluorometric method. In kind it is cell-based.
A short description of data set [11]: Drug uptake in human OE33 cells assessed as increase in fluorescence intensity at 1.25 uM measured after 15 mins by microscopic method. The note with it: oe33, 0.25 h. It is filed as ADME, cell-based. The method in brief:
as §1

The nature of data set [12]: Drug uptake in human OE33 cells assessed as cytoplasmic retention at 1.25 uM measured after 30 mins by RFP-tagged histone H2B staining based confocal microscopy. It is filed as ADME, cell-based. Conditions: oe33, 0.5 h. An outline of the steps:
as §2

Data set [13] addresses T2, Histone deacetylase (Homo sapiens). In words: Inhibition of HDAC in human OE19 cells assessed as increase in histone H3 acetylation at 6.5 uM incubated for 48 hrs by Western blot analysis. It is filed as cell-based. An outline of the steps: as §4
(A western blot detects proteins with antibodies after separation by electrophoresis.)

Data set [14] has as its target Histone deacetylase 1 (Homo sapiens, UniProt Q13547). In words: Inhibition of recombinant human full length C-terminal Flag/His-tagged HDAC1 expressed in baculovirus infected Sf9 cells using ZMAL as substrate incubated for 90 mins by fluorometric method.
For data set [15], the system named is OE19. In words: Antiproliferative activity against human OE19 cells assessed as reduction in cell viability incubated for 72 hrs by presto blue assay. It is filed as functional. The method in brief: as §3
A short description of data set [16]: Drug uptake in human OE19 cells assessed as increase in fluorescence intensity at 1.25 uM measured for every 10 sec for 30 mins by fluorescence based assay. Conditions: oe19, 0.5 h. In kind it is ADME, cell-based. The method in brief: as §1
For data set [17], the target named is T2, Histone deacetylase (Homo sapiens). In words: Inhibition of HDAC in human OE33 cells assessed as increase in histone H3 acetylation at 2.25 uM incubated for 48 hrs by Western blot analysis. In kind it is cell-based. An outline of the steps: as §4
Data set [18] has the same target. In words: Inhibition of HDAC in human OE19 cells assessed as increase in histone H3 acetylation at 2.25 uM incubated for 48 hrs by Western blot analysis. In kind it is cell-based. The method in brief:
as §4

Data set [19] shares this target. In words: Inhibition of HDAC in human OE33 cells assessed as increase in histone H3 acetylation at 0.6 uM incubated for 48 hrs by Western blot analysis. In kind it is cell-based. An outline of the steps:
as §4

Data set [20] has the same target. In words: Inhibition of HDAC in human OE19 cells assessed as increase in histone H3 acetylation at 0.6 uM incubated for 48 hrs by Western blot analysis. In kind it is cell-based. An outline of the steps:
as §4

Histone deacetylase 2, sequence (Q92769 whole entry): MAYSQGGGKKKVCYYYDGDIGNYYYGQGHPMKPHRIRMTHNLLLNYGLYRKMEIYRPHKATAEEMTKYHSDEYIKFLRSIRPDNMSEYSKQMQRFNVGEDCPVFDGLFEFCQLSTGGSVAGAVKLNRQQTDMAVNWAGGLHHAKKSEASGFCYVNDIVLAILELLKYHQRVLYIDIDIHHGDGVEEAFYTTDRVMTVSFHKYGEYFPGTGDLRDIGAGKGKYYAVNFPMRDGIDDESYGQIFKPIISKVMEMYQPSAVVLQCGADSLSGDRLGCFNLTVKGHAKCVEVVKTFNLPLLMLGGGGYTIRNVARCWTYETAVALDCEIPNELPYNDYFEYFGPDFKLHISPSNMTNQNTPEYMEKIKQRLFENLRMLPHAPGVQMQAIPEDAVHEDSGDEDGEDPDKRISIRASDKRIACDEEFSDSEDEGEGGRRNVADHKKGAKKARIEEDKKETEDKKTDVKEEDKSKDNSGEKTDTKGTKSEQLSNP
Histone deacetylase 1, sequence (Q13547 whole entry): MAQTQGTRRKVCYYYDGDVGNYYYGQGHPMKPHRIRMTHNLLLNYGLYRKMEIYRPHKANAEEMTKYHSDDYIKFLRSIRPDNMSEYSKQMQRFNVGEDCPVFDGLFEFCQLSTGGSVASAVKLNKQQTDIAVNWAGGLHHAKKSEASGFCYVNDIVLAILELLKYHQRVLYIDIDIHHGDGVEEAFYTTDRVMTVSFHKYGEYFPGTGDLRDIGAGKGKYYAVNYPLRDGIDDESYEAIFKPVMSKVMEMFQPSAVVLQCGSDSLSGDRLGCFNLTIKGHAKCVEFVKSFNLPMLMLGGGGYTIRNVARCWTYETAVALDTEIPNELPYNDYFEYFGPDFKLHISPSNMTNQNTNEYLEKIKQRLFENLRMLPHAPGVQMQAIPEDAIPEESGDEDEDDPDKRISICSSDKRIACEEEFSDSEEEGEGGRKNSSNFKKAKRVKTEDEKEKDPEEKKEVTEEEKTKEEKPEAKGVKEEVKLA

Take `CN(C)c1cccc2c(S(=O)(=O)N(CC(=O)NCc3ccccc3)Cc3ccc(C(=O)NO)cc3)cccc12`: the IC50 was found to be 1020 nM in data set [1], 132 nM in data set [4], 3500 nM in [10] and 915 nM in data set [14]. Besides, the Drug uptake result in data set [2], in data set [3], in [5], in data set [6], in data set [7] and in data set [11] was “Active” each time. For the same compound, the Drug uptake entry in data set [12] and in data set [16] was “Active” in each case. In addition, the GI50 in data set [8] (Homo sapiens, OE33, 72 h) came out at 6230 nM; in data set [15] (Homo sapiens, OE19, 72 h), 12900 nM. Also, the inhibition entry in [9] and in data set [13] was “Active” throughout.
As for `O=C(CCCCCCC(=O)Nc1ccccc1)NO` [VORINOSTAT], the GI50 in data set [8] came out at 1120 nM; in data set [15] it was 1420 nM.
On to `CN(C)c1cccc2c(S(=O)(=O)N(CCCCCC(=O)NO)CC(=O)NCc3ccccc3)cccc12`, for which the IC50 stood at 87 nM in data set [1], 46 nM in data set [4], 81 nM in [10] and 34 nM in data set [14]. For the same compound, the Drug uptake entry in data set [2], in [3], in data set [5], in data set [6], in data set [7] and in data set [11] was “Active” each time. In addition, the Drug uptake result in data set [12] and in [16] was “Active” throughout. In addition, the inhibition result in data set [17] and in [18] was “Active” throughout. Further, the GI50 in data set [8] (Homo sapiens, OE33, 72 h) turned out to be 776 nM; in data set [15] (Homo sapiens, OE19, 72 h), 925 nM.
`CN(C)c1cccc2c(S(=O)(=O)N(CC(=O)NCc3ccccc3)Cc3ccc(C(=O)Nc4ccccc4N)cc3)cccc12`: the IC50 in data set [1] was 1130 nM; in data set [4], above 10000 nM; in [10] it was 668 nM; in [14], 676 nM. Moreover, the Drug uptake entry in data set [2], in data set [3], in data set [5], in data set [6], in data set [7] and in data set [11] was “Active” each time. In addition, the Drug uptake entry in data set [12] and in [16] was “Active” in each case. The GI50 turned out to be 4590 nM in data set [8] (Homo sapiens, OE33, 72 h) and 9100 nM in data set [15] (Homo sapiens, OE19, 72 h). The inhibition entry in data set [19] and in data set [20] was “Active” in each case.
